Measurements as given in ChEMBL document CHEMBL5143527, “Discovery and optimization of cyclohexane-1,4-diamines as allosteric MALT1 inhibitors” (Eur J Med Chem, 2022).
≈ marks a conversion by molar mass, not a printed value.

What was measured:
[1] = Lipophilicity, log D of compound at 7.4 by LC-MS analysis; assay type: physicochemical; settings: pH 7.4
In short: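 ChromlogD at pH 7.4: retention time on an LCMS system with an aqueous mobile phase, converted to lipophilicity with a calibration curve.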

[2] = biological target: T1, Mucosa-associated lymphoid tissue lymphoma translocation protein 1 (Homo sapiens, UniProt Q9UDY8); test: Inhibition of human MALT1 assessed as cleavage of substrate using fluorescent labeled Ac-LRSR-Rh110 peptide as substrate incubated for 30 mins followed by substrate addition and measured after 3 to 4 hrs by FRET assay
T1 sequence (Q9UDY8 whole entry): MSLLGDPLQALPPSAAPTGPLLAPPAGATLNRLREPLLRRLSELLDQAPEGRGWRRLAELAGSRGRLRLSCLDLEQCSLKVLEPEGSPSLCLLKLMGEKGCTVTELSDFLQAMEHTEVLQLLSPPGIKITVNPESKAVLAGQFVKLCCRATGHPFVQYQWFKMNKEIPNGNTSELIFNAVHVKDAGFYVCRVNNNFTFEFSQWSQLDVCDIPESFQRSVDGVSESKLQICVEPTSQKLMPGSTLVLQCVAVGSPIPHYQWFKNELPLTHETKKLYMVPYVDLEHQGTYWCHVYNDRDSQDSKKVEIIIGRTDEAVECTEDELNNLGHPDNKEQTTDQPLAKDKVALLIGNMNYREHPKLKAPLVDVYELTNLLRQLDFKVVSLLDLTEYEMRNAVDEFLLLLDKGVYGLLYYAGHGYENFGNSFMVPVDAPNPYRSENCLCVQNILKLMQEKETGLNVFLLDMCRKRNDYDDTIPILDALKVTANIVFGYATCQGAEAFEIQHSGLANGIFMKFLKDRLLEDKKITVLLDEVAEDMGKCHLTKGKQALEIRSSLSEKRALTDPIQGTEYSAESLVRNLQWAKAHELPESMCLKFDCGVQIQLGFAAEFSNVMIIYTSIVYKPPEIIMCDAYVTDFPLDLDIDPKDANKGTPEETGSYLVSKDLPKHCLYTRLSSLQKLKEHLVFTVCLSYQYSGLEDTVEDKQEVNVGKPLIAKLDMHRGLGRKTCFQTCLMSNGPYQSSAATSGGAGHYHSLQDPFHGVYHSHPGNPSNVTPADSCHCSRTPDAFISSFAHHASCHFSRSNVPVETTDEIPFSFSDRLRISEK
In short: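 Fluorogenic MALT1 cleavage assay with the tetrapeptide LRSR carrying rhodamine 110 and a non-fluorescent quencher; signal read as FRET. Horseradish peroxidase and resazurin redox counter-assays used to exclude artefacts. Values are the mean of at least three independent measurements, with standard deviation.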

[3] = Metabolic stability in human liver microsomes assessed as intrinsic clearance by LC-MS/MS analysis; assay type: ADME, Microsome; settings: read-out: CLH
In short: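 Human liver microsomes, compound incubated; intrinsic clearance from disappearance of the parent compound over time.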

[4] = biological target: T1, Mucosa-associated lymphoid tissue lymphoma translocation protein 1; test: Inhibition of human MALT1 in human MCF7 cells assessed as MALT1 mediated cleavage of human A20 in cytosol by fluorescence microscopy; assay type: subcellular
In short: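 Cellular MALT1 activity in MCF7 cells, read as inhibition of MALT1-mediated cleavage of human A20.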

Cytochrome P450 2C19 = Cytochrome P450 2C19 (Homo sapiens, UniProt P33261); test: Inhibition of CYP2C19 (unknown origin); assay type: ADME
Cytochrome P450 2C19, sequence (P33261 whole entry): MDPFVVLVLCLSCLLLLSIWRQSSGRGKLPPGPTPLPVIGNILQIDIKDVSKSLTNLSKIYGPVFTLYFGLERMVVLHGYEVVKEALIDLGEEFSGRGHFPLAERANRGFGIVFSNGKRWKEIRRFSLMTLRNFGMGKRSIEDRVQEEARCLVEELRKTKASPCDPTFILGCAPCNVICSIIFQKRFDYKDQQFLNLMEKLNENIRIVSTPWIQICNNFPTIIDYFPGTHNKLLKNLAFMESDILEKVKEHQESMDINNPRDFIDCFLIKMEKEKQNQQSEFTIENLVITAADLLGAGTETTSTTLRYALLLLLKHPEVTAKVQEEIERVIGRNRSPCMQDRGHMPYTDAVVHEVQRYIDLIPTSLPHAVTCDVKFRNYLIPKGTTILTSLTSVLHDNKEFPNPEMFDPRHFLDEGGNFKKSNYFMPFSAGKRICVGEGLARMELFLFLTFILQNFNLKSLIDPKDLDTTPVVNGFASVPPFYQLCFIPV

[5] = Solubility of compound in PBS at pH 7.4 incubated for 20 to 24 hrs under shaking condition by LC-MS analysis; assay type: physicochemical; settings: time 20-24 hrs
In short: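 Dried-DMSO solubility: 10 mM DMSO stock dried down, residue resolubilized in 0.1 M phosphate buffer, pH 7.4.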

[6] = biological target: Voltage-gated inwardly rectifying potassium channel KCNH2 (Homo sapiens, UniProt Q12809); test: Inhibition of human ERG; assay type: toxicity
Voltage-gated inwardly rectifying potassium channel KCNH2, sequence (Q12809 whole entry): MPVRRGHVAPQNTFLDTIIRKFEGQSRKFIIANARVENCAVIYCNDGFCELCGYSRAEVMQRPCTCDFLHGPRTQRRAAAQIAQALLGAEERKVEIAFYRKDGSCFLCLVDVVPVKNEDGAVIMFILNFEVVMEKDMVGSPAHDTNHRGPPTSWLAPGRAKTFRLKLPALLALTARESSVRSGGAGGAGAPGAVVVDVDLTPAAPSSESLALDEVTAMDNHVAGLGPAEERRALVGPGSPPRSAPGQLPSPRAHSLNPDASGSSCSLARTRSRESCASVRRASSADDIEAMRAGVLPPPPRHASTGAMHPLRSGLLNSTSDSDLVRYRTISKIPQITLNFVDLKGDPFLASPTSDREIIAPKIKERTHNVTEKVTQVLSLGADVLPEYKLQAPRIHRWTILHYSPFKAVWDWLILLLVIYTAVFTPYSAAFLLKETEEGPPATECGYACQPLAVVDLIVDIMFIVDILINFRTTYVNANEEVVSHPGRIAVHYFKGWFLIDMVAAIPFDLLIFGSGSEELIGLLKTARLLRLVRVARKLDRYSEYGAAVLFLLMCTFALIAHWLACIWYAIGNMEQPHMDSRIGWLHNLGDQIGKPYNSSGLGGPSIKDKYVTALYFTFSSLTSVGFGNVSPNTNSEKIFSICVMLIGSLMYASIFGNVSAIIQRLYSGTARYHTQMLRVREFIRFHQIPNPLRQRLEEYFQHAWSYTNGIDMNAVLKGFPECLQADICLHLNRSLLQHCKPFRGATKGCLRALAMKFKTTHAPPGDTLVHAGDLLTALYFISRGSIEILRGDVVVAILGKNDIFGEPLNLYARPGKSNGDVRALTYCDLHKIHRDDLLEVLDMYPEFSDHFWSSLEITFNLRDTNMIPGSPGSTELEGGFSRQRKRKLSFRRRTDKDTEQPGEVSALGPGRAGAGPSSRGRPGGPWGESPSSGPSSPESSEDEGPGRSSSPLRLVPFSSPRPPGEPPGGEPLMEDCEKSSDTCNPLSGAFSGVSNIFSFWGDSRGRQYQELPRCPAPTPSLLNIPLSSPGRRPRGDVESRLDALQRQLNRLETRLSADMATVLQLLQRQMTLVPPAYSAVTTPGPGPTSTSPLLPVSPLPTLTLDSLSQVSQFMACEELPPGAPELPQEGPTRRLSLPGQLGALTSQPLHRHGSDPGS

Cytochrome P450 1A2 = biological target: T2, Cytochrome P450 1A2 (Homo sapiens, UniProt P05177); test: Inhibition of CYP1A2 (unknown origin); assay type: ADME
T2 sequence (P05177 whole entry): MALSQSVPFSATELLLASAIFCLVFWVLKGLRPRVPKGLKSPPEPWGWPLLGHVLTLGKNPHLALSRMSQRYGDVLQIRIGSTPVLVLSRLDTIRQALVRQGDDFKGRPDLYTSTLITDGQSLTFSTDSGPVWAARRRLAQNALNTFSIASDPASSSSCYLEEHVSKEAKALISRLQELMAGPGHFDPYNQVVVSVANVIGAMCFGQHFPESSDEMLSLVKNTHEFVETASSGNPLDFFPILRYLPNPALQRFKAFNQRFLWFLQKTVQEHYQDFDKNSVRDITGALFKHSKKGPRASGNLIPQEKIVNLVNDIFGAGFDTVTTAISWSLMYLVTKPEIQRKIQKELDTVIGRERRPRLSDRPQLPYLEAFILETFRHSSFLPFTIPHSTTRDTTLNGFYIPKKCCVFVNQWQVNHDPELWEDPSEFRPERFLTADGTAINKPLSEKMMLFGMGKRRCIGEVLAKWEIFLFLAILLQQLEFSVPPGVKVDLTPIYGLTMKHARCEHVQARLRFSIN

Cytochrome P450 2C9 = Cytochrome P450 2C9 (Homo sapiens, UniProt P11712); test: Inhibition of CYP2C9 (unknown origin); assay type: ADME
Cytochrome P450 2C9, sequence (P11712 whole entry): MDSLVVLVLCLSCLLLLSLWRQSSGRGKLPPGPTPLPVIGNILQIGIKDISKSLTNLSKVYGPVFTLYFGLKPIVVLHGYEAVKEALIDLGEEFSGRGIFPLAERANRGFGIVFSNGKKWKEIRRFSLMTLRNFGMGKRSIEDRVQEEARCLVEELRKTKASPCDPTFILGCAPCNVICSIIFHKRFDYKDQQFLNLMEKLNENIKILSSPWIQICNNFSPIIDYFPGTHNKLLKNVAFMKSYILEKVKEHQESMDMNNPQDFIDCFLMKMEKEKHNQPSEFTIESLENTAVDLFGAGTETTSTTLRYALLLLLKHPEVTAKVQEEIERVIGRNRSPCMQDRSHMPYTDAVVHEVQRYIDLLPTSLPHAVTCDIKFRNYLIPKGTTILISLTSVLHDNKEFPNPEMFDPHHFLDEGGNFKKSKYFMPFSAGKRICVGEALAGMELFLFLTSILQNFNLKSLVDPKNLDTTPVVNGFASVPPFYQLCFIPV

Cytochrome P450 2D6 = Cytochrome P450 2D6 (Homo sapiens, UniProt P10635); test: Inhibition of CYP2D6 (unknown origin); assay type: ADME
Cytochrome P450 2D6, sequence (P10635 whole entry): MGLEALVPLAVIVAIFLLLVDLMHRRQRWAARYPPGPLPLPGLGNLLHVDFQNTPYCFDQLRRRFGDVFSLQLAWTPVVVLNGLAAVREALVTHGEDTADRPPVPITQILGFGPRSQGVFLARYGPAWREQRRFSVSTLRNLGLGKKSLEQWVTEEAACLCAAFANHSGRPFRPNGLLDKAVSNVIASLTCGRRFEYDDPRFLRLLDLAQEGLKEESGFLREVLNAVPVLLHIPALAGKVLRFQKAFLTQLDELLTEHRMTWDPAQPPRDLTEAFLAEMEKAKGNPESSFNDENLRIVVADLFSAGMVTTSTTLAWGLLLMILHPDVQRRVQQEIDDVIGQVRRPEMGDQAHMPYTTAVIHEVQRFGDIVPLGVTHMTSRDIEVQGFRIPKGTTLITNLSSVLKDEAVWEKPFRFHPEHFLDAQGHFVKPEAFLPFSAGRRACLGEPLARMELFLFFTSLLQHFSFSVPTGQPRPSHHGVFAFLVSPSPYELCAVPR

Cytochrome P450 3A4 = Cytochrome P450 3A4 (Homo sapiens, UniProt P08684); test: Inhibition of CYP3A4 (unknown origin); assay type: ADME
Cytochrome P450 3A4, sequence (P08684 whole entry): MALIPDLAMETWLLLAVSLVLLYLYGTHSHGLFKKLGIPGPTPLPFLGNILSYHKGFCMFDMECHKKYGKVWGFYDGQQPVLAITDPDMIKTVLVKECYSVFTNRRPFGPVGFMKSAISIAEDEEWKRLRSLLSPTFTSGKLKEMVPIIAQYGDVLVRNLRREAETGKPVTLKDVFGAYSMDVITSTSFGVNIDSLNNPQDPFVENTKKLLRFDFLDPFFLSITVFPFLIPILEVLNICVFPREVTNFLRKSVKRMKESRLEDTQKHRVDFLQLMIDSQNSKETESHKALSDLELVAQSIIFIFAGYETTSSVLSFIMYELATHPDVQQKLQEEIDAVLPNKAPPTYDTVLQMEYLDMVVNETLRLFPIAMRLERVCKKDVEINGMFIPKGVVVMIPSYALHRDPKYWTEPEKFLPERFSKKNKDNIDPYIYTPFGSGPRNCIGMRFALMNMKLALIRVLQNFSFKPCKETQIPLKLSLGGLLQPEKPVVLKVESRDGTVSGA

[7] = Passive permeability of compound across apical to basolateral in human Caco2 cells at 10 uM and measured upto 120 mins by LC-MS/MS analysis; assay type: ADME, cell-based; settings: Caco-2
In short: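 Apical-to-basolateral passive permeability across Caco-2 monolayers, run in the presence of inhibitors of the efflux transporters P-gp, BCRP and MRP2.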

[8] = Volume of distribution at steady state in Wistar Han rat at 0.9 mg/kg, po or 0.5 mg/kg, iv; assay type: ADME, organism-based; settings: in vivo
[9] = Oral bioavailability in Wistar Han rat at 0.9 mg/kg; assay type: ADME, organism-based; settings: in vivo
[10] = Half life in Wistar Han rat at 0.9 mg/kg, po or 0.5 mg/kg, iv; assay type: ADME, organism-based; settings: in vivo
[11] = AUC in Wistar Han rat at 0.9 mg/kg, po or 0.5 mg/kg, iv; assay type: ADME, organism-based; design: dose 0.9 mg/kg, route po; settings: in vivo

Row | Compound | logD [1] | IC50 [2] [µM] | microsomal CLint [3] [µL/min/mg] | also measured
1 | Clc1nnc2ccc(N[C@H]3CC[C@@H](Nc4ccncn4)CC3)nn12 | 0.7 | 31 | 25 | –
2 | Cc1nnc2ccc(N[C@H]3CC[C@@H](Nc4ccnc(C(F)(F)F)n4)CC3)nn12 | 2.3 | 4.7 | < 3 | –
3 | CN(c1ccnc(C(F)(F)F)n1)[C@H]1CC[C@@H](Nc2ccc3nnc(Cl)n3n2)CC1 | 3.6 | 1.1 | 18 | –
4 | FC(F)(F)c1nccc(N[C@H]2CC[C@@H](Nc3ccncn3)CC2)n1 | 1.9 | > 50 | 18 | –
5 | COc1ncc(N[C@H]2CC[C@@H](Nc3ccc4nnc(Cl)n4n3)CC2)cc1Cl | 3.8 | 0.6 | < 3 | –
6 | FC(F)(F)c1nccc(O[C@H]2CC[C@@H](Nc3ccc4nnc(Cl)n4n3)CC2)n1 | 3.7 | 1.2 | < 3 | –
7 | FC(F)(F)c1nccc(N[C@H]2CC[C@@H](Nc3ccc4nnc(Br)n4n3)CC2)n1 | 2.9 | 1.1 | < 3 | IC50 [4]: 6.1 µM
8 | Nc1nnc2ccc(N[C@H]3CC[C@@H](Nc4ccnc(C(F)(F)F)n4)CC3)nn12 | 1.4 | 26 | < 3 | –
9 | FC(F)(F)c1nccc(N2CCC(CNc3ccc4nnc(Cl)n4n3)CC2)n1 | 2.8 | 6.1 | 37 | –
10 | FC(F)(F)c1nccc(N2CCC(Nc3ccc4nnc(Cl)n4n3)CC2)n1 | 2.9 | > 50 | 50 | –
11 | FC(F)(F)c1nccc(N[C@H]2CC[C@@H](Nc3ncnc4sccc34)CC2)n1 | 2.9 | 5 | 22 | –
12 | FC(F)(F)c1nccc(N[C@H]2CC[C@@H](Nc3ccc4nnc(Cl)n4n3)CC2)n1 | 3.1 | 0.3 | < 3 | IC50 (Cytochrome P450 2C19): 14 µM; solubility [5]: 19 µM (≈ 7.84 µg/mL); IC50 [4]: 3.2 µM; IC50 [6]: 24 µM; IC50 (Cytochrome P450 1A2): > 30 µM; IC50 (Cytochrome P450 2C9): 10 µM; IC50 (Cytochrome P450 2D6): > 30 µM; IC50 (Cytochrome P450 3A4): 18 µM; Papp A→B at 2 h, 10 µM [7]: 44 ×10⁻⁶ cm/s; Vdss [8]: 2.2 L/kg; bioavailability [9]: 72%; half-life [10]: 4 h; AUC [11]: 3.21 µM·h
13 | FC(F)(F)c1nccc(N[C@H]2C[C@@H](CNc3ccc4nnc(Cl)n4n3)C2)n1 | 2.5 | 17 | 36 | –
14 | FC(F)(F)c1cc(N[C@H]2CC[C@@H](Nc3ccc4nnc(Cl)n4n3)CC2)ccn1 | 2.9 | 1.5 | 11 | –
15 | FC(F)(F)c1nccc(N2CCN(c3ccc4nnc(Cl)n4n3)CC2)n1 | 2.4 | > 50 | < 3 | –
16 | FC(F)(F)c1nccc(N[C@H]2CC[C@@H](Nc3ccc4cnccc4n3)CC2)n1 | 2.8 | 7.5 | 26 | –
